Results published in PubChem BioAssay.
A number with no mark means an inactive call. Inconclusive results are not listed. The source made the active and inactive calls.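 Rule for the calls, unless noted: active = viability increase at or above a cutoff of the median across tested compounds plus 3 SD (cut at about 8.5% in these data, passing the limit was not always enough); inconclusive = some gains above the cutoff, reason not given; inactive = the rest.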

How the values were obtained:
[1] = OD615 S. cerevisiae growth inhibition, permissive medium, pilot counter-assay, permissive growth control for S. cerevisiae lifespan shortening project (AID 705;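 active = growth inhibition above 25% in both replicates, a cutoff set 3 SD above the mean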); details: OD615, 24 h, at 10 µM, stronger effect = higher value
Procedure, shortened: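 System: engineered DeaD yeast; Medium: permissive raffinose/galactose medium; Compound dosing: 10 µM single dose, 0.25% DMSO; Incubation: 4 h cell pre-growth, 24 h exposure at 30 °C; Technique: OD at 615 nm; Evaluation: growth inhibition from lowered OD615 after 24 h.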

[2] = Restrictive medium S. cerevisiae growth inhibition, OD615, pilot screen of yeast lifespan reduction project, restrictive growth control (AID 706;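 active = growth inhibition above a set limit, 3 SD over mean compound inhibition, in both replicates, cut at about 43% in these data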;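 note: modified DeaD lifespan yeast strain shifted to restrictive glucose medium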); details: OD615, 48 h, at 10 µM, stronger effect = higher value
Procedure, shortened: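 Material: modified S. cerevisiae; buffer or medium: CSMM-D glucose medium; doses: one concentration, 10 µM final, 0.25% DMSO; incubation: 48 h compound exposure at 30 °C; detection: optical density at 615 nm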

[3] = viability gain of MRP-1-high H69AR cells under doxorubicin, pilot screen, MRP-1 activator project, CellTiter-Glo, duplicate (AID 807); details: H69AR viability with doxorubicin, CellTiter-Glo luminescence; at 10 µM; stronger effect = higher value;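 note: compound pretreatment 18-22 h then 72 h combined with doxorubicin; 0% = doxorubicin alone and 100% = vehicle without doxorubicin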
[4] = growth suppression of beta-catenin knockout HCT116, pilot screen, human colon tumor cells (AID 823;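 active = cell viability at or below a set limit in both duplicate runs, the limit being the all-compound median minus 4 SD, cut at about 23% in these data, passing the limit was not always enough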;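 note: 0% = wells killed by 20 µM Hyamine and 100% = untreated DMSO cell wells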); details: CellTiter-Glo, 60 h, at 10 µM, stronger effect = lower value
[5] = growth suppression of PTEN-deleted HCT116, pilot screen, cell-based, HCT116 clonal line, CellTiter-Glo (AID 824;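 active = viability at or below 27.92% in each of two runs, the all-compound median minus 4 SD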;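 note: 0% = 20 µM Hyamine control and 100% = vehicle cell control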); details: 60 h, at 10 µM, stronger effect = lower value
[6] = inhibitors of the yeast RAM network, pilot screen, dse1pr::URA3 reporter, 5-FOA selection (AID 869;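 active = inhibition over a set limit, the all-compound mean plus 3 SD, in both replicate runs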;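 note: 0% = DMSO wells with no growth and 100% = 10 µM 1-NA-PP1 with full growth; RAM network block rescues cells from 5-FOA so hits raise OD615 growth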); details: S. cerevisiae dse1pr::URA3 5-FOA growth, OD615, 2 d; at 10 µM; stronger effect = higher value; strain carries analog-sensitive mutant Cbk1 kinase
[7] = RAM signaling pathway blockade in yeast – S. cerevisiae, Pdr1DBD-CYC8 efflux-inhibited sensitized strain, primary screen (AID 1298;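 active = RAM network inhibition above 8.4% in each of two replicates, 3 SD over the compound average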;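 note: 0% = DMSO untreated cells without growth and 100% = 10 µM 1-NA-PP1 full growth; higher means more yeast growth rescued from 5-FOA killing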); details: S. cerevisiae cbk1-as DSE1-URA3 strain, 5-FOA growth OD615, 2 d; at 50 µM; stronger effect = higher value

Structure (SMILES) | growth inhibition [1] | growth inhibition [2] | viability increase [3] | viability [4] | viability [5] | inhibition [6] | RAM network inhibition [7]
CN(C)S(=O)(=O)c1ccc(C(=O)Nc2nc(-c3cccs3)cs2)cc1 | -5.6% | -13.7% | -1.56% | 49.8% | 20% (active) | 4.17% | 5.01%
COC(=O)C1=COC(C)C2CN3CCc4c([nH]c5ccccc45)C3CC12 (stereo not drawn) | -14.5% | 1.04% | -4.71% | 77.4% | 86% | 1.6% | 7.8%
COc1ccccc1CNC(=O)c1nnc(Cc2ccc(Cl)cc2)o1 | -9.86% | 15.4% | 2.29% | 103% | 99.8% | 1.81% | 1.15%
COc1ccc(OC)c(C2C(C(=O)Nc3ccccc3OC)=C(C)Nc3nc(CCCO)nn32)c1 (stereo not drawn) | 4.07% | -1.39% | -2.08% | 98.9% | 96.8% | 3.86% | 4.26%
CCCC(=O)C1=C(O)C(C(=O)OC)C(C)(C)CC1=Nc1ccncc1 (stereo not drawn) | 0.755% | 9.75% | -2.84% | 96.7% | 94.6% | 0.73% | 0.11%
CSC1=NCCN1C(=O)c1ccco1 | 1.44% | -4.79% | 0.04% | 103% | 98.3% | 0.865% | 3.19%
CC(=O)NC(CCS(C)(=O)=O)C(=O)Nc1cc(C)ccc1C (stereo not drawn) | -10.6% | -20% | 0.57% | 98.5% | 94.3% | 2.23% | 3.07%
N#Cc1ccc(NC(=O)Nc2ccc(Cl)cc2)cc1 | 3.13% | -4.69% | -7.91% | 6.71% (active) | 7.35% (active) | 1.34% | 1.44%
COc1cc(SC)ccc1C(=O)Nc1ccc2c(c1)CCN2S(C)(=O)=O | -4.62% | -7.36% | 0.15% | 100% | 94.2% | 3.22% | 4.39%
Cc1ccc(/C=N/c2sc3c(c2C#N)CCC3)s1 | -1.95% | -5.03% | -0.97% | 96.1% | 93.8% | 1.21% | 7%
O=C(COC(=O)c1cc2ccccc2o1)c1ccccc1 | -8.98% | 2% | -0.26% | 96.9% | 98.1% | -0.115% | 2.95%
Cc1ccc(C(=O)NCCCC(=O)O)o1 | -6.95% | -1.79% | -2.22% | 97.4% | 96.9% | 0.1% | 5.07%
COc1cccc(NC=C2C(=O)OC(C)(C)OC2=O)c1 | -11% | -2.86% | -1.97% | 98.7% | 106% | 0.94% | 2.55%
COc1ccc(C2=CC(c3ccc(Cl)cc3)n3cnnc3N2)cc1OC (stereo not drawn) | -1.79% | 2.91% | -2.06% | 97.3% | 87% | 0.37% | 0.78%
CCOC(=O)CSc1nnc(Cn2c(=O)sc3ccccc32)n1-c1ccccc1C | -8.34% | -6.71% | -1.07% | 96.2% | 96% | 2.26% | 2.24%
Cc1cc(C)nc(SCC(=O)Oc2ccc3oc(=O)cc(C)c3c2)n1 | -15.6% | -10.1% | -3.67% | 97% | 95.4% | 1.63% | 3.39%
O=S(=O)(NCc1csc(-c2ccccc2)n1)c1ccc(Cl)s1 | -17.6% | -16.7% | -0.6% | 96.9% | 102% | 0.21% | 5.99%
O=C(NCCN1CCN(c2ccccc2F)CC1)C1CCCN(S(=O)(=O)c2cnc[nH]2)C1 (stereo not drawn) | 5.84% | 3.21% | -1.19% | 104% | 98% | 2.38% | 0.68%
C=CCn1c(N(C)C)nc2c1c(=O)[nH]c(=O)n2C | -8.42% | -12.5% | 1.25% | 109% | 100% | 2.38% | 4.26%
Cc1cc(NC(=O)COC(=O)c2ccc(F)c(S(=O)(=O)N3CCOCC3)c2)no1 | -13.5% | -21.9% | -1.16% | 103% | 96.8% | 1.03% | 3.16%
Cc1nnc(NC(=O)CSc2nnc(Cc3cccn3C)n2C)s1 | -3.1% | 24.4% | -0.3% | 98.8% | 104% | 0.91% | 1.93%
c1ccc(Oc2nc(Oc3ccccc3)nc(N3CCOCC3)n2)cc1 | -3.76% | -9.93% | -2.99% | 83.7% | 74.1% | 0.355% | 8.11%
COc1ccc(CCN2CC34C=CC(O3)C(C(=O)NCc3ccccc3)C4C2=O)cc1OC (stereo not drawn) | -2.83% | -11.6% | -1.24% | 95.2% | 93.9% | 0.89% | 9.27%
COC(=O)C1=C(C)N(c2cc(Cl)cc(Cl)c2)C(=O)C1 | -2.8% | -18.3% | -6.24% | 28.2% | 45.7% | 0.14% | 2.04%
